# Compound activity as filed in PubChem.
# An excerpt weighted towards active compounds, which were near 1.8% of everything screened.
# SKN-1 block: blocks SKN-1 activity in C. elegans; C. elegans VP596 Pgst-4::GFP/RFP ratio, acrylamide-induced, 24 h; inhibition, % at 21.8 µM; actives 0.49% (n = 360,000);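 active = interference check ratio from 0.5 to 1.5 plus GFP to RFP signal ratio inhibition reaching or exceeding a fixed threshold, cut at about 30% in these data, passing the limit was not always enough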
# hiPSC survival: increases survival of single human iPS cells; hiPSC single-cell survival, ATPlite luminescence; 100% = ROCK inhibitor wells, 0% = DMSO; survival enhancement, % at 20 µM; actives 0.044% (n = 360,000); AID 602274; in the data active = survival enhancement above about 18%;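 also: cells exposed to compounds for 16 hours before the ATP read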
# DAGLB inh: blocks human DAGLB lipase activity | Q8NCG7 | HEK293T DAGLB membrane lysate, EnzChek fluorogenic substrate | inhibition, % at 5.17 µM | actives 0.059% (n = 340,000); in the data active = inhibition above about 34%;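 also: 0% = enzyme with vehicle and 100% = wells lacking enzyme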
# Cneo AK release: causes C. neoformans cell lysis. adenylate kinase release luminescence, 4 h; normalised: neutral wells 0, clomiphene wells 100. lysis activity, % at 15 µM. actives 0.2% (n = 360,000). AID 651654;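 active = mean lysis activity across replicates of at least 80%, whatever share of replicates individually reach that level; inactive = mean lysis activity below 80%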
#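 Material: C. neoformans cells | Amount: Yeast cell density of 5 × 10^6 cells/mL | Medium: Fresh YPD growth medium | Dosing: Single dose | Times: Static 4 h at 37 °C with compound, 1 h detection | Detection: AK luminescence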
# Ecoli rRNA inh: inhibitors of bacterial rRNA selective over humanized ribosomes; actives 1.6% (n = 350,000); E. coli WT GFP vs humanized-ribosome RFP mutants, fluorescence, 24 h; hits give low values; DMSO median 0, no signal -100; GFP signal change (wild-type ribosome), % (test concentration not listed);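 active = significant combined selectivity score with lowered wild-type GFP, culture density cut under 30%, mutant RFP and density less affected; inactive = any of these conditions unmet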
# MT1-MMP act inh: MT1-MMP (human) activation inhibition. actives 0.061% (n = 360,000). GFP/RFP ratio change, % at 20 µM. P50281. HT1080 RFP-PRO-GFP cells, GFP/RFP ratio fluorescence, overnight; percent of plate control window, DMSO zero. AID 651647;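 active = GFP/RFP ratio change of at least 30% with cell ATP level not reduced by more than half and red fluorescence within 50% of control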
#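 Read-out: GFP/RFP fluorescence ratio; Test system: RFP-PRO-GFP reporter HT1080 cells; Compound dosing: single-point 20 µM compound, 1% DMSO; Times: overnight compound exposure at 37 °C.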
# * marks the source's active call; other numbers are inactive results; . = no result given.
SMILES,SKN-1 block,hiPSC survival,DAGLB inh,Cneo AK release,Ecoli rRNA inh,MT1-MMP act inh
Cc1cc(NC(=O)Nc2ccc(Cl)c(Cl)c2)no1,7,-1,-4,-5,-14,2
CCOC(=O)c1c(CSC(=N)N)n(-c2ccccc2)c2cc(Br)c(OC(C)=O)cc12,-18,0,-13,.,-43*,4
Cc1cc(Br)ccc1OCc1nnc(-c2ccccc2)o1,25,1,.,-1,2,3
Cc1cc(C(=O)COc2cc(F)ccc2[N+](=O)[O-])c(C)n1C1CC1,13,0,-3,.,-29*,0
S=c1[nH]nc(COc2ccccc2)n1/N=C/c1cccc(Cl)c1Cl,-6,1,8,7,2,-8
CCOC(=O)N1CCN(C(=O)Nc2ccc(Cl)cc2)CC1,35*,-3,1,0,.,-2
CC(C)CC#Cc1cnc2c(c1)C(=O)N([C@H](C)CO)C[C@H](C)[C@@H](CN(C)Cc1cccc(F)c1)O2,.,.,.,88*,-16,.
CSc1ccccc1NC(=O)Nc1ccc(F)c(Cl)c1,2,-2,-9,.,.,-8
O=C(Nc1cccc(F)c1)N1CC(=O)N2[C@H](C1)[C@@H](c1ccc(Br)cc1)[C@@H]2CO,.,.,.,.,-14,.
CC(C)CC#Cc1cnc2c(c1)C(=O)N([C@@H](C)CO)C[C@H](C)[C@@H](CN(C)C(=O)c1ccc3c(c1)OCO3)O2,.,.,.,1,1,.
C[C@@H](NC(=O)C[C@H]1CC[C@H](NC(=O)CN2CCOCC2)[C@@H](CO)O1)c1ccccc1,.,.,.,5,0,.
COc1ccccc1N1CCN(C(=O)CSc2nc3ccccc3[nH]2)CC1,-2,1,2,-1,-41*,5
O=C(CNC(=O)c1ccc(F)cc1)N/N=C/c1cc(Br)ccc1OC(=O)/C=C/c1ccco1,6,-1,4,.,-28*,9
CN1C(=O)c2cc(NC(=O)C3CC3)ccc2OC[C@@H]2O[C@H](CC(=O)NCc3cccc(F)c3)CC[C@@H]21,.,.,.,-2,-6,.
O=S(=O)(NCc1cc(-c2ccc(Cl)cc2)no1)c1ccccc1,10,0,-2,3,.,2
CC1(C)CC(c2nc(-c3ccc([N+](=O)[O-])cc3)cs2)CCO1 (stereo not drawn),10,0,-7,-1,-42*,3
O=C(NCC1CCCCC1)[C@H]1[C@H](CO)[C@H]2Cn3c(ccc(-c4ccccc4)c3=O)[C@@H]1N2,.,.,.,-3,-1,.
O=C(Nc1ccc([N+](=O)[O-])cc1)NN1CCCCCC1,9,-2,0,-4,-1.6*,-2
Cc1noc(C)c1S(=O)(=O)Nc1ccc2c(c1)C(=O)N([C@@H](C)CO)C[C@@H](C)[C@@H](CN(C)C(=O)Nc1ccc(F)cc1)O2,.,.,.,.,-1,.
CCN(CC(=O)NC(=O)NCc1ccccc1)Cc1ccccc1,3,0,-2,-2,-23*,-2
C/C=C/c1ccccc1[C@@H]1[C@@H](C#N)N(S(=O)(=O)c2cccc(F)c2)[C@H]1CO,.,.,.,.,-19,.
NC(=O)CC(NC(=O)Cc1cccc2ccccc12)c1ccc(N2CCC(N3CCCCC3)CC2)c([N+](=O)[O-])c1 (stereo not drawn),46*,-2,1,2,6,5
COC(=O)C1C2CC3c4[nH]c5cc(OC)ccc5c4CCN3CC2CC(OC(=O)CC(C)=O)C1OC (stereo not drawn),47*,-1,-16,.,5,-56
CCCN1[C@H](C(=O)NC2CCC2)[C@@H](CO)[C@@H]2Cn3c(ccc(-c4cccnc4)c3=O)[C@@H]21,.,.,.,-1,4,.
Cc1nn(-c2cc(N3CCCCC3)ccc2N)c(=O)c2ccccc12,14,0,2,.,.,6
CC(O)CC(=O)O (stereo not drawn),41*,1,-2,2,9,2
